ChEMBL document CHEMBL1132212, “Structure-activity relationship of small-sized HIV protease inhibitors containing allophenylnorstatine” (J Med Chem, 1999)

Columns and labels:
[1] = biological target: Human immunodeficiency virus type 1 protease (Human immunodeficiency virus 1) (UniProt Q72874); assay: Inhibition of recombinant HIV-1 protease (NY-5) using 5 uM
[2] = Plasma clearance rate (CL) was determined in dogs after intravenous administration of 25 mg/kg of the compound.; assay type: ADME, organism-based, Canis lupus familiaris; parameters: dose 25 mg/kg, route intravenous; details: dog
How it was run: (§1)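 Male beagles (7–10 kg) were assigned six per group. Each received 25 mg/kg from a 12.5 mg/mL solution in 50% PEG-in-water, either as an iv bolus via the cephalic vein or by oral gavage, fed or fasted overnight. Plasma was measured by HPLC. Analysis was noncompartmental: trapezoidal AUC, terminal-slope t1/2, CL = dose/AUC, Vdss from AUMC/AUC, and F from oral vs iv AUC. Values are mean ± SEM.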

Canis familiaris [3] = assay: Area under curve (AUC) was determined in dogs fed after intravenous administration of 25 mg/kg of the compound; assay type: ADME, organism-based, Canis lupus familiaris; parameters: dose 25 mg/kg, route intravenous; details: dog, in vivo; how it was run: as §1
Canis familiaris [4] = assay: Area under curve (AUC) was determined in dogs fed after oral administration of 25 mg/kg of the compound; assay type: ADME, organism-based, Canis lupus familiaris; parameters: dose 25 mg/kg, route oral; details: dog, in vivo; how it was run: as §1
Canis familiaris [5] = assay: Area under curve (AUC) was determined in fasted dogs after oral administration of 25 mg/kg of the compound; assay type: ADME, organism-based, Canis lupus familiaris; parameters: dose 25 mg/kg, route oral; details: dog, in vivo; how it was run: as §1
[6] = Maximum plasma concentration (Cmax) was determined in dogs fed after oral administration of 25 mg/kg of the compound.; assay type: ADME, organism-based, Canis lupus familiaris; parameters: dose 25 mg/kg, route oral; details: dog; how it was run: as §1
[7] = Bioavailability in rat after i.d. administration; assay type: ADME, organism-based; details: in vivo
How it was run: (§2)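 Three male Sprague–Dawley rats (300–400 g) per compound were anesthetized and dosed at 10 mg/kg in 50% PEG. Dosing was iv via the femoral vein or id by tube into the duodenum. Plasma was extracted with internal standard and analyzed by C18 HPLC with UV at 210 nm. Analysis was noncompartmental; F was calculated from id vs iv AUC. Values are mean ± SEM.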

[8] = Percent bioavailability (F%) was determined in dogs fed after oral administration of 25 mg/kg of the compound; assay type: ADME, organism-based, Canis lupus familiaris; details: dog, in vivo; how it was run: as §1
[9] = Percent bioavailability (F%) was determined in fasted dogs after oral administration of 25 mg/kg of the compound.; assay type: ADME, organism-based, Canis lupus familiaris; details: dog, in vivo; how it was run: as §1
[10] = Plasma half life was determined in dogs after intravenous administration of 25 mg/kg of the compound.; assay type: ADME, organism-based, Canis lupus familiaris; parameters: dose 25 mg/kg, route intravenous; details: dog; how it was run: as §1
[11] = Plasma half life was determined in rats after intravenous administration of the drug.; assay type: ADME, organism-based; details: rat; how it was run: as §2
[12] = Time of maximum plasma concentration (Tmax) was determined in dogs fed after oral administration of 25 mg/kg of the compound.; assay type: ADME, organism-based, Canis lupus familiaris; parameters: dose 25 mg/kg, route oral; details: dog; how it was run: as §1
[13] = Time of maximum plasma concentration (Tmax) was determined in rats after intraduodenal administration of the drug.; assay type: ADME, organism-based; details: rat; how it was run: as §2
[14] = Time of maximum plasma concentration (Tmax) was determined in fasted dogs after oral administration of 25 mg/kg of the compound.; assay type: ADME, organism-based, Canis lupus familiaris; parameters: dose 25 mg/kg, route oral; details: dog; how it was run: as §1
[15] = Volume of distribution (Vdss) was determined in dogs after intravenous administration of 25 mg/kg of the compound.; assay type: ADME, organism-based, Canis lupus familiaris; parameters: dose 25 mg/kg, route intravenous; details: dog, in vivo, read-out: Vdss; how it was run: as §1
CEM-SS = assay: Antiviral activity was determined based on inhibition of HIV-1 IIIB induced cytopathic effects in CEM-SS cells in vitro using tetrazolium reagent.; assay type: functional, cell-based; details: Homo sapiens
How it was run: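 CEM-SS cells (2.5 × 10^4 cells/mL) were cultured with HIV-1 IIIB and compound in RPMI-1640 with 10% FCS and gentamicin for 6 days at 37 °C in 5% CO2. The virus titer was set to kill all cells by day 6. Cytopathic effect was read by XTT staining, and IC50 was taken as the mean of duplicates.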

[16] = Toxic concentration was determined for CEM-SS cells; assay type: toxicity, cell-based; details: human, read-out: TC50 (the source's name)
How it was run: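 CEM-SS cells (2.5 × 10^4 cells/mL) were exposed to compound in RPMI-1640 with 10% FCS and gentamicin for 6 days at 37 °C in 5% CO2. Viability was read by XTT staining, and TC50 was taken as the mean of duplicates.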

[17] = biological target: Human immunodeficiency virus type 1 protease (Human immunodeficiency virus 1) (UniProt Q72874); assay: Inhibition of recombinant HIV-1 protease (NY-5) using 50 nM
How it was run: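 Recombinant HIV-1 protease (NY5 sequence) was expressed in E. coli and purified. It was preincubated with inhibitor in DMSO for 5 min at 37 °C in MES–NaOH pH 6.0 with DTT and EDTA. Substrate H-SQNYPIV-OH was then added for 60 min at 37 °C, and the reaction was stopped with TFA. The PIV product was measured by reverse-phase HPLC at 215 nm against a synthetic standard.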

[18] = biological target: Human immunodeficiency virus type 1 protease (Human immunodeficiency virus 1, UniProt Q72874); assay: Inhibition of recombinant HIV-1 protease (NY-5)
[19] = Maximum plasma concentration (Cmax) was determined in rats after intraduodenal administration of the drug; assay type: ADME, organism-based; parameters: route intraduodenal; details: rat; how it was run: as §2
[20] = Maximum plasma concentration (Cmax) was determined in fasted dogs after oral administration of 25 mg/kg of the compound.; assay type: ADME, organism-based, Canis lupus familiaris; parameters: dose 25 mg/kg, route oral; details: dog; how it was run: as §1
[21] = biological target: Human immunodeficiency virus type 1 protease (Human immunodeficiency virus 1) (UniProt Q72874); assay: Inhibition of recombinant HIV-1 protease (NY-5) using 50 nM

| inhibition [1] [%] | inhibition [17] [%] | Structure (SMILES) | IC50 (CEM-SS) [nM] | CC50 [16] [nM] | Ki [18] [nM] | further results |
| --- | --- | --- | --- | --- | --- | --- |
| 52 | – | CC(C)(C)NC(=O)[C@@H]1CSCN1C(=O)[C@@H](O)[C@H](Cc1ccccc1)NC(=O)c1ccccc1 | – | – | – | – |
| 48 | – | CC(C)(C)NC(=O)[C@@H]1CSCN1C(=O)[C@@H](O)[C@H](Cc1ccccc1)NC(=O)COc1ccccc1 | – | – | – | – |
| 38 | – | Cc1cccc(OCC(=O)N[C@@H](Cc2ccccc2)[C@H](O)C(=O)N2CSC[C@H]2C(=O)NC(C)(C)C)c1 | – | – | – | – |
| – | 75 | Cc1cccc(C)c1CNC(=O)[C@@H]1CSCN1C(=O)[C@@H](O)[C@H](Cc1ccccc1)NC(=O)c1cccc(O)c1C | – | – | 4.8 | – |
| – | – | CS[C@H](NC(=O)COc1cccc2cnccc12)C(=O)N[C@@H](Cc1ccccc1)[C@H](O)C(=O)N1CSC(C)(C)[C@H]1C(=O)NC(C)(C)C | 6 | > 20000 | 0.088 | – |
| – | 97 | CCc1c(O)cccc1C(=O)N[C@@H](Cc1ccccc1)[C@H](O)C(=O)N1CSC(C)(C)[C@H]1C(=O)NCc1ccccc1C | 11 | > 20000 | 0.19 | bioavailability [7]: 10%; half-life [11]: 2.1 h; Tmax [13]: 0.167 h; Cmax [19]: 230 nM |
| – | – | CS[C@H](NC(=O)COc1cccc2cnccc12)C(=O)N[C@@H](Cc1ccccc1)[C@H](O)C(=O)N1CSC[C@H]1C(=O)NC(C)(C)C | 34 | > 20000 | 0.74 | – |
| – | 18 | Cc1cccc(CNC(=O)[C@@H]2CSCN2C(=O)[C@@H](O)[C@H](Cc2ccccc2)NC(=O)c2cccc(O)c2C)c1 | – | – | – | – |
| 98 | 46 | CCc1c(O)cccc1C(=O)N[C@@H](Cc1ccccc1)[C@H](O)C(=O)N1CSC[C@H]1C(=O)NC(C)(C)C | – | – | 22.2 | bioavailability [7]: 36.2%; half-life [11]: 1.23 h; Tmax [13]: 0.5 h; Cmax [19]: 1730 nM |
| 76 | – | CC(C)(C)NC(=O)[C@@H]1CSCN1C(=O)[C@@H](O)[C@H](Cc1ccccc1)NC(=O)c1cccc(O)c1 | – | – | – | – |
| 94 | 32 | CCc1cccc(C)c1OCC(=O)N[C@@H](Cc1ccccc1)[C@H](O)C(=O)N1CSC[C@H]1C(=O)NC(C)(C)C | – | – | – | – |
| – | 88 | Cc1c(O)cccc1C(=O)N[C@@H](Cc1ccccc1)[C@H](O)C(=O)N1CSC(C)(C)[C@H]1C(=O)NCc1ccccc1C(F)(F)F | – | – | – | – |
| – | – | Cc1c(O)cccc1C(=O)N[C@@H](Cc1ccccc1)[C@H](O)C(=O)N1CSC[C@H]1C(=O)NCc1ccccc1 | – | – | 59 | inhibition [21]: 43% |
| – | – | Cc1ccccc1CNC(=O)[C@@H]1CSCN1C(=O)[C@@H](O)[C@H](Cc1ccccc1)NC(=O)c1cccc(O)c1C | > 200 | > 20000 | 8.9 | bioavailability [7]: 32.3%; half-life [11]: 0.683 h; Tmax [13]: 0.5 h; Cmax [19]: 770 nM |
| 44 | – | Cc1ccc(OCC(=O)N[C@@H](Cc2ccccc2)[C@H](O)C(=O)N2CSC[C@H]2C(=O)NC(C)(C)C)cc1 | – | – | – | – |
| 92 | 17 | CCCc1c(O)cccc1C(=O)N[C@@H](Cc1ccccc1)[C@H](O)C(=O)N1CSC[C@H]1C(=O)NC(C)(C)C | – | – | – | – |
| 82 | – | Cc1ccccc1OCC(=O)N[C@@H](Cc1ccccc1)[C@H](O)C(=O)N1CSC[C@H]1C(=O)NC(C)(C)C | – | – | – | – |
| 75 | – | Cc1ccccc1C(=O)N[C@@H](Cc1ccccc1)[C@H](O)C(=O)N1CSC[C@H]1C(=O)NC(C)(C)C | – | – | – | – |
| 81 | – | Cc1c(N)cccc1C(=O)N[C@@H](Cc1ccccc1)[C@H](O)C(=O)N1CSC[C@H]1C(=O)NC(C)(C)C | – | – | – | – |
| 97 | 35 | CCCc1cccc(C)c1OCC(=O)N[C@@H](Cc1ccccc1)[C@H](O)C(=O)N1CSC[C@H]1C(=O)NC(C)(C)C | – | – | – | – |
| 62 | – | CCc1cccc(CC)c1OCC(=O)N[C@@H](Cc1ccccc1)[C@H](O)C(=O)N1CSC[C@H]1C(=O)NC(C)(C)C | – | – | – | – |
| – | 13 | Cc1ccc(CNC(=O)[C@@H]2CSCN2C(=O)[C@@H](O)[C@H](Cc2ccccc2)NC(=O)c2cccc(O)c2C)cc1 | – | – | – | – |

| Structure (SMILES) | inhibition [1] [%] | inhibition [17] [%] | IC50 (CEM-SS) [nM] | CC50 [16] [nM] | Ki [18] [nM] | further results |
| --- | --- | --- | --- | --- | --- | --- |
| Cc1ccccc1CNC(=O)[C@H]1N(C(=O)[C@@H](O)[C@H](Cc2ccccc2)NC(=O)c2cccc(O)c2C)CSC1(C)C | – | 96 | 7 | > 20000 | 0.33 | clearance [2]: 14.7 mL/min/kg; AUC (Canis familiaris [3]): 51.6 µM·h; AUC (Canis familiaris [4]): 16.8 µM·h; AUC (Canis familiaris [5]): 19.1 µM·h; Cmax [6]: 4020 nM; bioavailability [7]: 41.6%; bioavailability [8]: 32.6%; bioavailability [9]: 37.1%; half-life [10]: 1.57 h; half-life [11]: 1.55 h; Tmax [12]: 1.5 h; Tmax [13]: 1 h; Tmax [14]: 1 h; Vd [15]: 1.58 L/kg; Cmax [19]: 700 nM; Cmax [20]: 5300 nM |
| CCc1c(O)cccc1C(=O)N[C@@H](Cc1ccccc1)[C@H](O)C(=O)N1CSC(C)(C)[C@H]1C(=O)NC(C)(C)C | 99 | 84 | 92 | > 20000 | 2.24 | bioavailability [7]: 37%; half-life [11]: 1.4 h; Tmax [13]: 0.5 h; Cmax [19]: 1160 nM |
| Cc1cccc(C)c1OCC(=O)N[C@@H](Cc1ccccc1)[C@H](O)C(=O)N1CSC[C@H]1C(=O)NC(C)(C)C | 95 | 56 | > 200 | > 20000 | 21.7 | – |
| Cc1c(O)cccc1C(=O)N[C@@H](Cc1ccccc1)[C@H](O)C(=O)N1CSC(C)(C)[C@H]1C(=O)NC(C)(C)C | 99 | 88 | 19 | > 20000 | 5.14 | bioavailability [7]: 39.4%; half-life [11]: 1.38 h; Tmax [13]: 0.5 h; Cmax [19]: 2600 nM |
| Cc1cccc(C)c1OCC(=O)N[C@@H](Cc1ccccc1)[C@H](O)C(=O)N1CSC(C)(C)[C@H]1C(=O)NC(C)(C)C | 97 | 35 | > 200 | > 20000 | 1.4 | – |
| Cc1c(O)cccc1C(=O)N[C@@H](Cc1ccccc1)[C@H](O)C(=O)N1CSC(C)(C)[C@H]1C(=O)NCc1ccccc1Cl | – | 95 | 34 | > 20000 | 0.29 | – |
| Cc1c(O)cccc1C(=O)N[C@@H](Cc1ccccc1)[C@H](O)C(=O)N1CSC[C@H]1C(=O)NC(C)(C)C | 97 | 36 | > 200 | > 20000 | 24.9 | bioavailability [7]: 33.9%; half-life [11]: 0.983 h; Tmax [13]: 0.5 h; Cmax [19]: 2910 nM |
